ChEMBL document CHEMBL4673206, “Truncated Latrunculins as Actin Inhibitors Targeting Plasmodium falciparum Motility and Host Cell Invasion” (J Med Chem, 2016)

Legend:
[1] = Inhibition of actin polymerisation in trophozoite-stage of plasmodium falciparum infected in human erythrocytes assessed as parasite growth inhibition measured after 72 hrs by SYBR dye based FACSort flow cytometry analysis; format: cell-based
Method in brief: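 Mature pigmented trophozoites at 0.1% parasitemia, 2% hematocrit, exposed to compound over two invasion cycles for 72 h at 37°C. Fixed with 0.25% glutaraldehyde for 1 h at room temperature, washed, stained with SYBR green, and counted by flow cytometry. Triplicate wells.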

[2] = Selectivity index, ratio of CC50 for cytotoxicity against human HepG2 cells to EC50 for inhibition of actin polymerisation in trophozoite-stage of plasmodium falciparum; format: toxicity, cell-based; conditions: read-out: Ratio CC50/EC50
[3] = Selectivity index, ratio of CC50 for cytotoxicity against human HEK293 cells to EC50 for inhibition of actin polymerisation in trophozoite-stage of plasmodium falciparum; format: toxicity, cell-based; conditions: read-out: Ratio CC50/EC50
HepG2 = assay: Cytotoxicity against human HepG2 cells assessed as reduction in cell viability incubated for 24 hrs by resazurin staining based assay; conditions: hepg2, 24 h
Method in brief: (§1)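 HEK293 and HepG2 seeded at 3000 and 5000 cells/well in DMEM with 10% FBS and left to attach 24 h (37°C, 5% CO2). Compounds added as a 1:3 serial dilution from 100 µM top concentration (0.5% DMSO final, 5% FBS final) for 24 h. Resazurin 10 µM added, 3 h, fluorescence at 560/590. Viability normalised to untreated and 100 µM tamoxifen wells; triplicate wells.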

HEK293 = assay: Cytotoxicity against HEK293 cells assessed as reduction in cell viability incubated for 24 hrs by resazurin staining based assay; conditions: human, hek293, 24 h; method in brief: as §1
[4] = Inhibition of actin polymerisation in Toxoplasma gondii RH infected in human HFF cells assessed as reduction in invasion incubated for 20 mins prior to infection in HFF cells followed by 1 hr incubation under 5% CO2 and subsequent incubation for 72 hrs in DMEM medium 5% CO2 by crystal violet staining based analysis
G-actin polymerization [5] = assay: Inhibition of KMEI-induced pyrene-labelled G-actin polymerization (unknown origin) at 100 uM preincubated for 1 min followed by KMEI addition and measured at 15 secs interval for 90 mins by spectrofluorimetric analysis relative to control; conditions: human, time 91 min
Method in brief: (§2)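 Converted to Mg2+ form with EGTA/MgCl2 for 2 min at room temperature; final actin 2.5 µM. Compound in DMSO added for 1 min, then polymerisation started with KMEI (50 mM KCl, 10 mM imidazole pH 7, 1 mM MgCl2, 1 mM EGTA). Fluorescence ex 365/em 407 nm read every 15 s for 90 min; triplicate.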

G-actin polymerization [6] = assay: Inhibition of KMEI-induced pyrene-labelled G-actin polymerization (unknown origin) at 10 uM preincubated for 1 min followed by KMEI addition and measured at 15 secs interval for 90 mins by spectrofluorimetric analysis relative to control; conditions: human, time 91 min; method in brief: as §2

Question: Which EC50 [1] does the source give for `COc1ccc(CN2C(=O)SC[C@H]2C2(OC)CC(O)CCO2)cc1` (stereo not given in full) here?
Answer: > 100 µM

Question: Which EC50 [1] does the source give for `COc1ccc(CN2C(=O)SC[C@H]2C2(OC)CC(OC(=O)c3ccc(I)cc3)CCO2)cc1` (mixture of isomers) here?
Answer: 49 µM

Question: For `COc1ccc(CN2C(=O)SC[C@H]2C2(OC)CC(OC(=O)c3cc(C)ccc3-c3cccs3)CCO2)cc1` (mixture of isomers), which EC50 [1] is on record?
Answer: 10 µM

Question: For `COc1ccc(CN2C(=O)SC[C@H]2C2(OC)CC(OC(=O)c3ccco3)CCO2)cc1` (mixture of isomers), which EC50 [1] is on record?
Answer: 62 µM

Question: With `COc1ccc(CN2C(=O)SC[C@H]2C2(OC)CC(OC(=O)c3ccc(C)cc3-c3ccccc3)CCO2)cc1` (mixture of isomers) as the compound, how does the EC50 [1] read?
Answer: 13 µM

Question: For `CCCCC(=O)OC1CCOC(OC)([C@@H]2CSC(=O)N2Cc2ccc(OC)cc2)C1` (mixture of isomers), which selectivity ratio [2] is on record?
Answer: 1

Question: What about the selectivity ratio [3] of the same compound?
Answer: 1

Question: And the CC50 (HepG2)?
Answer: 111 µM

Question: And the CC50 (HEK293)?
Answer: 103 µM

Question: And the EC50 [1]?
Answer: 66 µM

Question: What about the EC50 [4] of the same compound?
Answer: > 100 µM

Question: With `COc1ccc(CN2C(=O)SC[C@H]2C2(OC)CC(OC(=O)c3cccc(I)c3)CCO2)cc1` (mixture of isomers) as the compound, how does the EC50 [1] read?
Answer: 49 µM

Question: For `COc1ccc(CN2C(=O)SC[C@H]2C2(OC)CC(OC(=O)c3ccccc3C3=CCCCC3)CCO2)cc1` (mixture of isomers), which selectivity ratio [2] is on record?
Answer: 15

Question: What about the selectivity ratio [3] of the same compound?
Answer: 14

Question: What about the CC50 (HepG2) of the same compound?
Answer: 123 µM

Question: What about the CC50 (HEK293) of the same compound?
Answer: 109 µM

Question: What about the inhibition at 1.5 h, 100 µM (G-actin polymerization [5]) of the same compound?
Answer: < 10%

Question: What about the inhibition at 1.5 h, 10 µM (G-actin polymerization [6]) of the same compound?
Answer: < 10%

Question: And the EC50 [1]?
Answer: 7 µM

Question: And the EC50 [4]?
Answer: 16 µM

Question: With `COc1ccc(CN2C(=O)SC[C@H]2C2(OC)CC(OC(=O)c3ccccc3-c3cccc4ccccc34)CCO2)cc1` (mixture of isomers) as the compound, how does the selectivity ratio [2] read?
Answer: 15

Question: And the selectivity ratio [3]?
Answer: 17

Question: And the CC50 (HepG2)?
Answer: 90 µM

Question: And the CC50 (HEK293)?
Answer: 99 µM

Question: And the inhibition at 1.5 h, 100 µM (G-actin polymerization [5])?
Answer: < 10%

Question: What about the inhibition at 1.5 h, 10 µM (G-actin polymerization [6]) of the same compound?
Answer: < 10%

Question: And the EC50 [1]?
Answer: 7 µM

Question: What about the EC50 [4] of the same compound?
Answer: 16 µM

Question: With `COc1ccc(CN2C(=O)SC[C@H]2C2(OC)CC(OC(=O)c3ccccc3I)CCO2)cc1` (mixture of isomers) as the compound, how does the inhibition at 1.5 h, 100 µM (G-actin polymerization [5]) read?
Answer: < 10%

Question: What about the inhibition at 1.5 h, 10 µM (G-actin polymerization [6]) of the same compound?
Answer: < 10%

Question: And the EC50 [1]?
Answer: 17 µM

Question: With `CCC/C=C/c1ccccc1C(=O)OC1CCOC(OC)([C@@H]2CSC(=O)N2Cc2ccc(OC)cc2)C1` (mixture of isomers) as the compound, how does the EC50 [1] read?
Answer: 49 µM

Question: Which EC50 [1] does the source give for `COc1ccc(CN2C(=O)SC[C@H]2C2(OC)CC(OC(=O)C3CCCC3)CCO2)cc1` (mixture of isomers) here?
Answer: 66 µM

Question: What about the EC50 [4] of the same compound?
Answer: > 100 µM

Question: With `COc1ccc(CN2C(=O)SC[C@H]2C2(OC)CC(OC(=O)c3ccc(-c4cccs4)cc3)CCO2)cc1` (mixture of isomers) as the compound, how does the EC50 [1] read?
Answer: 24 µM

Question: Which EC50 [1] does the source give for `COc1ccc(CN2C(=O)SC[C@H]2C2(OC)CC(OC(=O)c3ccccc3)CCO2)cc1` (mixture of isomers) here?
Answer: 31 µM

Question: Which EC50 [1] does the source give for `COc1ccc(CN2C(=O)SC[C@H]2C2(OC)CC(OC(=O)c3ccc(C)cc3-c3cccs3)CCO2)cc1` (mixture of isomers) here?
Answer: 15 µM

Question: Which results are given for `COc1ccc(CN2C(=O)SC[C@H]2C2(OC)CC(OC(=O)c3ccccc3-c3cccs3)CCO2)cc1` (mixture of isomers)?
Answer: inhibition at 1.5 h, 100 µM (G-actin polymerization [5]): < 10%; inhibition at 1.5 h, 10 µM (G-actin polymerization [6]): < 10%; EC50 [1]: 7 µM; EC50 [4]: 19 µM

Question: For `COc1ccc(CN2C(=O)SC[C@H]2C2(OC)CC(OC(=O)c3cccc(-c4cccs4)c3)CCO2)cc1` (mixture of isomers), which EC50 [1] is on record?
Answer: 18 µM

Question: For `C/C1=C/C(=O)O[C@@H]2C[C@@H](CC[C@H](C)/C=C\CC1)O[C@@](O)([C@@H]1CSC(=O)N1)C2` [LATRUNCULIN B], which inhibition at 1.5 h, 100 µM (G-actin polymerization [5]) is on record?
Answer: 100%

Question: What about the inhibition at 1.5 h, 10 µM (G-actin polymerization [6]) of the same compound?
Answer: 100%

Question: What about the EC50 [1] of the same compound?
Answer: 44 µM
